The results in this text go back to ChEMBL document CHEMBL3297684, “Discovery of biarylaminoquinazolines as novel tubulin polymerization inhibitors” (J Med Chem, 2014).

Test [1] has as its target Tyrosine-protein kinase ABL1 (Homo sapiens, UniProt P00519). Nature of the test: Inhibition of Abl1 (unknown origin) assessed as incorporation of [32P] gamma-ATP in to myelin basic protein after 30 mins by autoradiographic analysis.
A short description of test [2]: Cytotoxicity against human NCI-ADR-RES cells assessed as inhibition of cell proliferation by SRB assay. The class given is functional, cell-based. The method, boiled down: (§1)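 Cell protein measured with sulforhodamine B. NCI/ADR-RES is isogenic with OVCAR-8 but overexpresses P-gp. Values are mean SD of at least three independent experiments.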
In test [3] the target is Fibroblast growth factor receptor 1 (Homo sapiens, UniProt P11362). The test can be described thus: Inhibition of FGFR1 (unknown origin) assessed as incorporation of [32P] gamma-ATP in to myelin basic protein after 30 mins by autoradiographic analysis.
Fibroblast growth factor receptor 1, sequence (P11362 whole entry): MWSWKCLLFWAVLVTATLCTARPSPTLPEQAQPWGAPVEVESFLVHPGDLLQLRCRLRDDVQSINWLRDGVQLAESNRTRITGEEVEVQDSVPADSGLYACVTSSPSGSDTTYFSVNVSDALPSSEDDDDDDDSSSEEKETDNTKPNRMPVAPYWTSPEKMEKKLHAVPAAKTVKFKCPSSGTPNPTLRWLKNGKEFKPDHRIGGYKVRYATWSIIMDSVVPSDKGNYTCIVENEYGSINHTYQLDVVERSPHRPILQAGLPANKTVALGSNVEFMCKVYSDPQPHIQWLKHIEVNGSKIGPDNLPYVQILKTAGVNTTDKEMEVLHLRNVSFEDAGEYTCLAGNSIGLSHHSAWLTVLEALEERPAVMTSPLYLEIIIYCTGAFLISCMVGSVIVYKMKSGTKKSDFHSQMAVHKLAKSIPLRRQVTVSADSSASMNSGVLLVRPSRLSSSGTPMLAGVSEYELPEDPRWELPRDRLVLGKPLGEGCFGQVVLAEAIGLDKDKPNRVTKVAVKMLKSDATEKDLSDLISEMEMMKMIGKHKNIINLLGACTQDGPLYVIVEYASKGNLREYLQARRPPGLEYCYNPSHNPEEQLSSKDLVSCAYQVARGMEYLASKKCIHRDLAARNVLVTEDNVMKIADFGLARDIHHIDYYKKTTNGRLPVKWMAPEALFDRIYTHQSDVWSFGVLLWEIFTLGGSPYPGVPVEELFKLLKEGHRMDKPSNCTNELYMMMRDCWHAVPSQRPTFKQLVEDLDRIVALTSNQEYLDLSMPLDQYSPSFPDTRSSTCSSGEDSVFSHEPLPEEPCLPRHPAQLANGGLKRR
The target of test [4] is Proto-oncogene tyrosine-protein kinase Src (Homo sapiens, UniProt P12931). Nature of the test: Inhibition of Src (unknown origin) assessed as incorporation of [32P] gamma-ATP in to myelin basic protein after 30 mins by autoradiographic analysis.
Proto-oncogene tyrosine-protein kinase Src, sequence (P12931 2-536 limits assumed): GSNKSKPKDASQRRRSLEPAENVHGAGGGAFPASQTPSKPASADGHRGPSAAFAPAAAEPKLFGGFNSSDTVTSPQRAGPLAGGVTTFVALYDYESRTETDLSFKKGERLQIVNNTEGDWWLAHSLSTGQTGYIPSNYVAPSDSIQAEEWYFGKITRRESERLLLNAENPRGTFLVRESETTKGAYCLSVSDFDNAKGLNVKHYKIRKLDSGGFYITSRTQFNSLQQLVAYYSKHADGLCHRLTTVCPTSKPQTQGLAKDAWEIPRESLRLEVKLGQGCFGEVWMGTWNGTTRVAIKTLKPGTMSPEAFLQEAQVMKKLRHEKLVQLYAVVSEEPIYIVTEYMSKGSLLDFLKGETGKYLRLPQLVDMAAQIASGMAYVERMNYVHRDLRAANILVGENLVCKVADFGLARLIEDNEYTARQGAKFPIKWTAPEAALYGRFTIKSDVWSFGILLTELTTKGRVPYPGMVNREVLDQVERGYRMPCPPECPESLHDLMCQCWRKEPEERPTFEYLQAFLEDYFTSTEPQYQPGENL
The target in test [5] is Epidermal growth factor receptor (Homo sapiens, UniProt P00533). The test can be described thus: Inhibition of EGFR (unknown origin) assessed as incorporation of [32P] gamma-ATP in to myelin basic protein after 30 mins by autoradiographic analysis.
Epidermal growth factor receptor, sequence (P00533 whole entry): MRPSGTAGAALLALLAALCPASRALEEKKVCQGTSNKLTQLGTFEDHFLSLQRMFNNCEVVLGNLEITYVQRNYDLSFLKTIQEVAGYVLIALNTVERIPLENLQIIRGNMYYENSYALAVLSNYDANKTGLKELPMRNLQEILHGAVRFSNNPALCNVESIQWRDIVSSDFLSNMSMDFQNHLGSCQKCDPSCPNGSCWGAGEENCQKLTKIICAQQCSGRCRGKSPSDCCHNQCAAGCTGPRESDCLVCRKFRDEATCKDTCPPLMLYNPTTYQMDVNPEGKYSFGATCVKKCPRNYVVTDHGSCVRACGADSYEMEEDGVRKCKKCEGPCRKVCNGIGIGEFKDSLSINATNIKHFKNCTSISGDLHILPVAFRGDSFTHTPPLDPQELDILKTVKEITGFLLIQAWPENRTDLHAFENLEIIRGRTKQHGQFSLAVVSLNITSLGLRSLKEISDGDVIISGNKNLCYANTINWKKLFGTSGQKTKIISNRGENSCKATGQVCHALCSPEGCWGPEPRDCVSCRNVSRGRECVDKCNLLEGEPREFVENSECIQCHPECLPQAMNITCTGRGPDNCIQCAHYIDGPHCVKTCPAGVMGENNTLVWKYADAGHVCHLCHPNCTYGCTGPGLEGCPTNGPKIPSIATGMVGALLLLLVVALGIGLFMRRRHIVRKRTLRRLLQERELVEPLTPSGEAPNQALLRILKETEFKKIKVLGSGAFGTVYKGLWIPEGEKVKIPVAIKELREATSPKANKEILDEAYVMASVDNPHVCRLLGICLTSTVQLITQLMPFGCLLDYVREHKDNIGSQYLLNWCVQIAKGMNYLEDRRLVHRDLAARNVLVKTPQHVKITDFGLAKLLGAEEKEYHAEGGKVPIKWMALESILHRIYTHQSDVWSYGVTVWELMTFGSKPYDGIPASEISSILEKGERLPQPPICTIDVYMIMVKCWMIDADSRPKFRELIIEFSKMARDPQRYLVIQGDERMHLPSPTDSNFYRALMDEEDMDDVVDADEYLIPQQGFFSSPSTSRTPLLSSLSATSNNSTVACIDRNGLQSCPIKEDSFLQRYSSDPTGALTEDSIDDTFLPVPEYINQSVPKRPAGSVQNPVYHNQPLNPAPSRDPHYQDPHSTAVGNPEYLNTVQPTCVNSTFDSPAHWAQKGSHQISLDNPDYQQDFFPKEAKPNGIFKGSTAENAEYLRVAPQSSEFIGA
A short description of test [6]: Cytotoxicity against human OVCAR8 cells assessed as inhibition of cell proliferation by SRB assay. The format is functional, cell-based. Conditions: OVCAR-8. The method, boiled down:
as §1
Background: In SRB staining, fixed cells bind dye roughly in proportion to their protein.

In another test the target is Tubulin (Bos taurus, UniProt Q6B856+Q862L2+Q862F3). The test can be described thus: Inhibition of bovine brain tubulin polymerization after 20 mins by turbidimetry analysis. The method, boiled down:
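Electrophoretically homogeneous bovine brain tubulin at 10 μM (1.0 mg/mL) in 0.8 M monosodium glutamate, pH 6.6, with compound in 4% (v/v) DMSO. Preincubated 15 min at 30 °C without GTP, then chilled; 0.4 mM GTP added at 0 °C. Temperature raised to 30 °C and turbidity followed at 350 nm.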

A short description of test [7]: Cell cycle arrest in human OVCAR8 cells assessed as increase in number of cells at G2/M phase at 1 uM after 30 mins by flow cytometry. The class given is functional, cell-based. Conditions: OVCAR-8, in the assay text read “after 24 hrs” for “after 30 mins”. The method, boiled down: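 OVCAR-8 cells grown in DMEM with 10% heat-inactivated FBS plus penicillin/streptomycin, 37 °C, 5% CO2. Exposed 24 h to 1 μM compound or drug-free medium. Fixed in 70% cold ethanol, RNase-treated (100 μg/mL, 30 min, 37 °C), stained with propidium iodide (100 μg/mL, 30 min, room temperature). 10 000 events per sample read by flow cytometry for G2/M fraction.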
In general terms: In flow cytometry, cells or beads pass a laser one at a time.

Another test relates to A-431. Nature of the test: Cytotoxicity against human A431 cells assessed as reduction in cell viability after 68 hrs by MTT assay. The class given is functional, cell-based. The conditions noted are these: A-431, 68 h. (In general: Tetrazolium dyes change colour on reduction, which living cells bring about.)

Structures are written as SMILES. pEC50, pIC50: −log10 of the molar value. Activity calls are given as the source filed them. The calls are words filed in the database; no cut-off is given here.

Tyrosine-protein kinase ABL1, sequence (P00519 whole entry): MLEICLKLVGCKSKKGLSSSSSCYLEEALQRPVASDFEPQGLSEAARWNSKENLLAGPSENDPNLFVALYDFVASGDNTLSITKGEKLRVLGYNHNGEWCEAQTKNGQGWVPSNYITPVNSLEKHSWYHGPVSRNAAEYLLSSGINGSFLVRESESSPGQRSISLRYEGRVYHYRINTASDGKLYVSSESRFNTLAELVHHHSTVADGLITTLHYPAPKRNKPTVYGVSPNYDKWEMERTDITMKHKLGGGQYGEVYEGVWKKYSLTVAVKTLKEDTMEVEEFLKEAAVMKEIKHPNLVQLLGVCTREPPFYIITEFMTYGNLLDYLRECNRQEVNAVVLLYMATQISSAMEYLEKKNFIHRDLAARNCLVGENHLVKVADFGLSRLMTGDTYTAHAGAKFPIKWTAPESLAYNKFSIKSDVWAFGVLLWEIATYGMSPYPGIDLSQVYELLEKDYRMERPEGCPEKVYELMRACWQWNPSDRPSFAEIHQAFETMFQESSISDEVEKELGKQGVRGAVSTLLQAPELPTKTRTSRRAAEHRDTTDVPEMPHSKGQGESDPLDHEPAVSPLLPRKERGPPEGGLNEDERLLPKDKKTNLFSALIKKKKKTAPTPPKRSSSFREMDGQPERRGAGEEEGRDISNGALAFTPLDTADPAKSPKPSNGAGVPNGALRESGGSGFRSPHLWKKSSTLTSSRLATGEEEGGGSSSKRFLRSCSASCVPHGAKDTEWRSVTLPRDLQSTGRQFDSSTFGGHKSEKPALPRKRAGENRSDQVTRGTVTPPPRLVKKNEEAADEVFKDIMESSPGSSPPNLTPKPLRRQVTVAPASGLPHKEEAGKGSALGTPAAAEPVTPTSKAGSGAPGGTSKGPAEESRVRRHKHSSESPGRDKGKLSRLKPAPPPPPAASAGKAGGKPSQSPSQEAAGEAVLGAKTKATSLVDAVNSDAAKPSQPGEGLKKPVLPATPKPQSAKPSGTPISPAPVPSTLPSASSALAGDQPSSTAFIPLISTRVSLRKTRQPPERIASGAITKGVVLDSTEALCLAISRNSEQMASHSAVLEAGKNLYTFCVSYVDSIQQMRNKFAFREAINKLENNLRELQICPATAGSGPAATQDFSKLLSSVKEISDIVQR

The term pIC50 denotes the IC50 on a negative log10 scale, so that one unit is a factor of ten. What is called pEC50 is the negative decadic logarithm of the EC50, by convention in mol/L. `COc1ccc(/C=C\c2cc(OC)c(OC)c(OC)c2)cc1O` [COMBRETASTATIN A4]: the pIC50 in test [1], in test [3], in [4] and in test [5] was less than 5.00 throughout. Besides, the figures for the pEC50 in test [2] and in [6] were 5.30 and 8.26, respectively.

The IC50 is the midpoint of a concentration-inhibition curve. A lower IC50 goes with inhibition by little substance. Regarding `c1ccc(-c2ccnc(Nc3ncnc4cc5c(cc34)OCCO5)n2)cc1`, the pIC50 in [1], in test [3], in [4] and in test [5] was less than 5.00 each time. The molecule further showed a concentration for half-maximal inhibition (IC50) against Tubulin of more than 20 µM.

Turning to `Cl.c1cc(Nc2ncnc3cc4c(cc23)OCCO4)cc(-c2ccc[nH]2)c1`, the pIC50 in test [1], in test [3], in test [4] and in [5] was less than 5.00 each time. The pEC50 in [2] was 5.44; in test [6], 5.40. In addition, the IC50 at Tubulin stood at 3 µM.

In the case of `c1ccc(-c2cccc(Nc3ncnc4cc5c(cc34)OCO5)c2)cc1`, at Tubulin, the IC50 stood at 1.1 µM. Further, the pEC50 in test [6] was 7.52. The outcome in test [7] was Active.

For `Cl.c1ccc(-c2cccc(Nc3ncnc4cc5c(cc34)OCCO5)c2)nc1`, the pIC50 in test [1], in test [3], in [4] and in [5] was less than 5.00 in each case. At Tubulin, the half-maximal inhibitory concentration (IC50) was determined as 3.2 µM.

The molecule `c1ccc(-c2cccc(Nc3ncnc4cc5c(cc34)OCCO5)c2)cc1` yielded an IC50 on Tubulin of 4 µM. The pEC50 in test [6] was 6.30.

Turning to `Cl.c1cc(Nc2ncnc3cc4c(cc23)OCCO4)cc(-c2ccco2)c1`, the pIC50 in test [1], in test [3], in [4] and in test [5] was less than 5.00 each time. At Tubulin, this molecule yielded an IC50 of 12 µM.

Take `COc1cc2ncnc(Nc3cccc(-c4ccccc4)c3)c2cc1OC`: the pIC50 in test [1], in test [3], in test [4] and in test [5] was less than 5.00 in each case. Besides, the IC50 at Tubulin is more than 20 µM.

As to `Cl.c1cc(Nc2ncnc3cc4c(cc23)OCCO4)cc(-c2cccs2)c1`, the pIC50 in test [1], in test [3], in test [4] and in test [5] was less than 5.00 each time. Besides, the pEC50 is 8.40 in test [2] and 8.00 in test [6]. This molecule also returned an IC50 against Tubulin of 1.2 µM. The outcome in [7] was Active.

Consider `c1ccc(-c2csc(Nc3ncnc4cc5c(cc34)OCCO5)n2)cc1`, for which the negative logarithm of the IC50 (pIC50) in test [1], in test [3], in test [4] and in test [5] was less than 5.00 throughout. Moreover, at Tubulin, the IC50 is more than 20 µM.

`c1ccc(-c2cccc(Nc3ncnc4cc5c(cc34)OCCCO5)c2)cc1` showed an IC50 at Tubulin of 2.3 µM. The pEC50 with A-431 is 6.18; in [6] it was 6.26.

For `CC(=O)O[C@H]1C(=O)[C@@]2(C)[C@H]([C@H](OC(=O)c3ccccc3)[C@]3(O)C[C@H](OC(=O)[C@H](O)[C@@H](NC(=O)c4ccccc4)c4ccccc4)C(C)=C1C3(C)C)[C@]1(OC(C)=O)CO[C@@H]1C[C@@H]2O` [PACLITAXEL], the pIC50 in test [1], in test [3], in test [4] and in [5] was less than 5.00 in each case. Further, the pEC50 in [2] is 7.89; in test [6], 7.74.
